# Experimental data reported in ChEMBL document CHEMBL3297682, “Synthesis and anticancer activity of γ-(triazolyl ethylidene)butenolides and polyfunctional pyrrolinones” (Eur J Med Chem, 2014).
# The source made the active and inactive calls. The rule behind the calls is not given here.
# Assays:
# [1] = test system: U-937; assay: Antiproliferative activity against human U937 cells after 24 hrs by MTT assay; assay type: functional, cell-based; conditions: U-937, 24 h
# Summary of the method: (§1)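 1×10^4 cells/well seeded in DMEM with 10% FBS and antibiotic-antimycotic, grown 24 h at 37 °C under 5% CO2. Compounds diluted in phenol red-free DMEM with 2% FBS and given for 24 h, with vehicle control. MTT (5 mg/mL, 20 µL) added for 3 h. Formazan dissolved in DMSO, absorbance read at 570 nm. IC50 is the concentration giving 50% growth inhibition.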
# [2] = test system: MDA-MB-231; assay: Antiproliferative activity against human MDA-MB-231 cells after 24 hrs by MTT assay; assay type: functional, cell-based; conditions: MDA-MB-231, 24 h; summary of the method: as §1
# [3] = test system: MCF7; assay: Antiproliferative activity against human MCF7 cells after 24 hrs by MTT assay; assay type: functional, cell-based; conditions: MCF7, 24 h; summary of the method: as §1
# [4] = test system: PC-3; assay: Antiproliferative activity against human PC3 cells after 24 hrs by MTT assay; assay type: functional, cell-based; conditions: PC-3, 24 h; summary of the method: as §1
# [5] = test system: HCT-116; assay: Antiproliferative activity against human HCT116 cells after 24 hrs by MTT assay; assay type: functional, cell-based; conditions: HCT-116, 24 h; summary of the method: as §1
# [6] = test system: HEK293; assay: Cytotoxicity against human HEK293 cells after 24 hrs by MTT assay; assay type: cell-based; conditions: HEK293, 24 h; summary of the method: as §1
# [7] = test system: MDA-MB-231; assay: Induction of reactive oxygen species production in human MDA-MB-231 cells after 24 hrs by DCFH-DA dye based flow cytometry; assay type: functional, cell-based
# Summary of the method: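 MDA-MB-231 cells (1×10^6) seeded 24 h in six-well plates, then treated 24 h. Cells harvested, washed in PBS and fixed in absolute methanol. Cells resuspended in PBS with 15 µg/mL DCFH-DA for 30 min in the dark, then pelleted, taken up in PBS, and fluorescence read by flow cytometry.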
smiles,measurement,setting,value
O=C1NC(O)(CCn2cc(Cc3ccccc3)nn2)C(OCc2ccccc2)=C1OCc1ccccc1 (stereo not given),IC50,[1],> 100 µM
same,IC50,[2],> 100 µM
same,IC50,[3],39.2 µM
same,IC50,[4],> 100 µM
same,IC50,[5],51.2 µM
same,IC50,[6],86 µM
COC1=C(OC)/C(=C/Cn2cc(Cc3ccccc3)nn2)OC1=O,IC50,[1],> 100 µM
same,IC50,[2],> 100 µM
same,IC50,[3],> 100 µM
same,IC50,[4],> 100 µM
same,IC50,[5],> 100 µM
same,IC50,[6],> 100 µM
O=C1O/C(=C\Cn2cc(Cc3ccccc3)nn2)C(OCc2ccccc2)=C1OCc1ccccc1,Activity,[7],Active
same,IC50,[1],> 100 µM
same,IC50,[2],29.2 µM
same,IC50,[3],40 µM
same,IC50,[4],71.3 µM
same,IC50,[5],83.1 µM
same,IC50,[6],70 µM
CC(C)(C)c1ccc(-c2cn(CCC3(O)NC(=O)C(OCc4ccccc4)=C3OCc3ccccc3)nn2)cc1 (stereo not given),IC50,[1],56.5 µM
same,IC50,[2],> 100 µM
same,IC50,[3],25.1 µM
same,IC50,[4],43 µM
same,IC50,[5],> 100 µM
same,IC50,[6],> 100 µM
COC1=C(OC)/C(=C/Cn2cc(-c3ccc(C(C)(C)C)cc3)nn2)OC1=O,IC50,[1],30 µM
same,IC50,[2],> 100 µM
same,IC50,[3],> 100 µM
same,IC50,[4],> 100 µM
same,IC50,[5],> 100 µM
same,IC50,[6],> 100 µM
O=C1O/C(=C\Cn2cc(-c3ccccn3)nn2)C(OCc2ccccc2)=C1OCc1ccccc1,IC50,[1],70.2 µM
same,IC50,[2],> 100 µM
same,IC50,[3],> 100 µM
same,IC50,[4],> 100 µM
same,IC50,[5],> 100 µM
same,IC50,[6],> 100 µM
COC1=C(OC)/C(=C/Cn2cc(-c3ccccn3)nn2)OC1=O,IC50,[1],> 100 µM
same,IC50,[2],> 100 µM
same,IC50,[3],> 100 µM
same,IC50,[4],> 100 µM
same,IC50,[5],> 100 µM
same,IC50,[6],> 100 µM
CCCCCCc1cn(C/C=C2\OC(=O)C(OC)=C2OC)nn1,IC50,[1],> 100 µM
same,IC50,[2],74.7 µM
same,IC50,[3],> 100 µM
same,IC50,[4],> 100 µM
same,IC50,[5],> 100 µM
same,IC50,[6],> 100 µM
O=C1O/C(=C\Cn2cc(CCCCO)nn2)C(OCc2ccccc2)=C1OCc1ccccc1,IC50,[1],> 100 µM
same,IC50,[2],> 100 µM
same,IC50,[3],53.6 µM
same,IC50,[4],> 100 µM
same,IC50,[5],> 100 µM
same,IC50,[6],> 100 µM
CCCCCCCCN1C(=O)C(OCc2ccccc2)=C(OCc2ccccc2)C1(O)CCn1cc(-c2ccccn2)nn1 (stereo not given),IC50,[1],84.2 µM
same,IC50,[2],> 100 µM
same,IC50,[3],24.3 µM
same,IC50,[4],80.3 µM
same,IC50,[5],> 100 µM
same,IC50,[6],> 100 µM
CC/C(=C(\c1ccccc1)c1ccc(OCCN(C)C)cc1)c1ccccc1 [TAMOXIFEN],IC50,[2],14 µM
same,IC50,[3],6 µM
same,IC50,[4],7 µM
same,IC50,[6],50 µM
CC(C)(C)c1ccc(-c2cn(C/C=C3\OC(=O)C(OCc4ccccc4)=C3OCc3ccccc3)nn2)cc1,IC50,[1],> 100 µM
same,IC50,[2],51.2 µM
same,IC50,[3],> 100 µM
same,IC50,[4],> 100 µM
same,IC50,[5],> 100 µM
same,IC50,[6],> 100 µM
O=C1O/C(=C\Cn2cc(C3=CCCCC3)nn2)C(OCc2ccccc2)=C1OCc1ccccc1,IC50,[1],> 100 µM
same,IC50,[2],> 100 µM
same,IC50,[3],> 100 µM
same,IC50,[4],55.6 µM
same,IC50,[5],> 100 µM
same,IC50,[6],> 100 µM
CC(C)(C)c1ccc(-c2cn(CCC3(O)C(OCc4ccccc4)=C(OCc4ccccc4)C(=O)N3CCc3ccccc3)nn2)cc1 (stereo not given),IC50,[1],60.2 µM
same,IC50,[2],> 100 µM
same,IC50,[3],32 µM
same,IC50,[4],65.5 µM
same,IC50,[5],> 100 µM
same,IC50,[6],71 µM
CCCCCc1cn(C/C=C2\OC(=O)C(OCc3ccccc3)=C2OCc2ccccc2)nn1,IC50,[1],> 100 µM
same,IC50,[2],> 100 µM
same,IC50,[3],> 100 µM
same,IC50,[4],> 100 µM
same,IC50,[5],> 100 µM
same,IC50,[6],> 100 µM
COC1=C(OC)/C(=C/Cn2cc(-c3ccccc3)nn2)OC1=O,IC50,[1],> 100 µM
same,IC50,[2],> 100 µM
same,IC50,[3],> 100 µM
same,IC50,[4],> 100 µM
same,IC50,[5],> 100 µM
same,IC50,[6],> 100 µM
Cc1ccc(-c2cn(CCC3(O)NC(=O)C(OCc4ccccc4)=C3OCc3ccccc3)nn2)cc1 (stereo not given),IC50,[1],54 µM
same,IC50,[2],82.2 µM
same,IC50,[3],24 µM
same,IC50,[4],84.2 µM
same,IC50,[5],74.3 µM
same,IC50,[6],45 µM
CCCCCCCCN1C(=O)C(OCc2ccccc2)=C(OCc2ccccc2)/C1=C/Cn1cc(-c2ccccn2)nn1,IC50,[1],90.2 µM
same,IC50,[2],> 100 µM
same,IC50,[3],46.2 µM
same,IC50,[4],> 100 µM
same,IC50,[5],> 100 µM
same,IC50,[6],83 µM
O=C1NC(O)(CCn2cc(C3=CCCCC3)nn2)C(OCc2ccccc2)=C1OCc1ccccc1 (stereo not given),Activity,[7],Active
same,IC50,[1],> 100 µM
same,IC50,[2],13.1 µM
same,IC50,[3],> 100 µM
same,IC50,[4],67.2 µM
same,IC50,[5],> 100 µM
same,IC50,[6],70 µM
Cc1ccc(-c2cn(C/C=C3\OC(=O)C(OCc4ccccc4)=C3OCc3ccccc3)nn2)cc1,IC50,[1],> 100 µM
same,IC50,[2],> 100 µM
same,IC50,[3],> 100 µM
same,IC50,[4],> 100 µM
same,IC50,[5],> 100 µM
same,IC50,[6],> 100 µM
O=C1O/C(=C\Cn2cc(-c3ccccc3)nn2)C(OCc2ccccc2)=C1OCc1ccccc1,IC50,[1],> 100 µM
same,IC50,[2],44 µM
same,IC50,[3],> 100 µM
same,IC50,[4],> 100 µM
same,IC50,[5],> 100 µM
same,IC50,[6],> 100 µM
CCCCc1cn(C/C=C2\OC(=O)C(OCc3ccccc3)=C2OCc2ccccc2)nn1,IC50,[1],> 100 µM
same,IC50,[2],> 100 µM
same,IC50,[3],> 100 µM
same,IC50,[4],> 100 µM
same,IC50,[5],64.3 µM
same,IC50,[6],> 100 µM
O=C1O/C(=C\Cn2cc(C3CC3)nn2)C(OCc2ccccc2)=C1OCc1ccccc1,IC50,[1],> 100 µM
same,IC50,[2],> 100 µM
same,IC50,[3],> 100 µM
same,IC50,[4],> 100 µM
same,IC50,[5],> 100 µM
same,IC50,[6],> 100 µM
CCCCCC(O)c1cn(C/C=C2\OC(=O)C(OC)=C2OC)nn1 (stereo not given),IC50,[1],> 100 µM
same,IC50,[2],35.5 µM
same,IC50,[3],> 100 µM
same,IC50,[4],> 100 µM
same,IC50,[5],> 100 µM
same,IC50,[6],80 µM
CCCc1cn(CCC2(O)C(OCc3ccccc3)=C(OCc3ccccc3)C(=O)N2CCC)nn1 (stereo not given),IC50,[1],> 100 µM
same,IC50,[2],> 100 µM
same,IC50,[3],> 100 µM
same,IC50,[4],35 µM
same,IC50,[5],> 100 µM
same,IC50,[6],90 µM
COC1=C(OC)/C(=C/Cn2cc(CCCCO)nn2)OC1=O,IC50,[1],> 100 µM
same,IC50,[2],87.5 µM
same,IC50,[3],35 µM
same,IC50,[4],> 100 µM
same,IC50,[5],> 100 µM
same,IC50,[6],> 100 µM
CCCc1cn(C/C=C2/C(OCc3ccccc3)=C(OCc3ccccc3)C(=O)N2CCC)nn1,IC50,[1],80.5 µM
same,IC50,[2],> 100 µM
same,IC50,[3],66.8 µM
same,IC50,[4],> 100 µM
same,IC50,[5],> 100 µM
same,IC50,[6],82 µM
COC1=C(OC)/C(=C/Cn2cc(C3CC3)nn2)OC1=O,IC50,[1],> 100 µM
same,IC50,[2],> 100 µM
same,IC50,[3],> 100 µM
same,IC50,[4],> 100 µM
same,IC50,[5],> 100 µM
same,IC50,[6],> 100 µM
COC1=C(OC)/C(=C/Cn2cc(CO)nn2)OC1=O,IC50,[1],> 100 µM
same,IC50,[2],> 100 µM
same,IC50,[3],35 µM
same,IC50,[4],> 100 µM
same,IC50,[5],> 100 µM
same,IC50,[6],> 100 µM
CCCc1cn(C/C=C2\OC(=O)C(OCc3ccccc3)=C2OCc2ccccc2)nn1,IC50,[1],> 100 µM
same,IC50,[2],> 100 µM
same,IC50,[3],> 100 µM
same,IC50,[4],> 100 µM
same,IC50,[5],> 100 µM
same,IC50,[6],> 100 µM
